According to ChEMBL document CHEMBL3045825, “Synthesis, fungicidal activity, and structure-activity relationship of 2-oxo- and 2-hydroxycycloalkylsulfonamides” (J Agric Food Chem, 2010):
Values after ≈ are worked out from the molar mass of the structure shown.

Legend:
[1] = test system: Botrytis cinerea; assay: Fungicidal activity against Botryotinia fuckeliana assessed as inhibition of mycelial growth; assay type: functional, organism-based
[2] = test system: Botrytis cinerea; assay: Fungicidal activity against Botryotinia fuckeliana grown on compound pre-treated cucumber leaves assessed as control efficiency against gray mold disease on leaves at 125 ug/mL; assay type: functional
Summary of the method: (§1)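 Cucumber leaves sprayed with formulation diluted in water (500, 125, 31.25 μg/mL), air-dried, then upper surface inoculated with 6 mm plugs of B. cinerea Pers. maintained on PDA. Disease spot diameter measured; control efficiency from inhibition-rate equation. Procedure repeated 3 times, 9 replicates; procymidone and pyrimethanil (95%) positive controls.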

[3] = test system: Botrytis cinerea; assay: Fungicidal activity against Botryotinia fuckeliana grown on compound pre-treated cucumber leaves assessed as control efficiency against gray mold disease on leaves at 31.25 ug/mL; assay type: functional; summary of the method: as §1
[4] = test system: Botrytis cinerea; assay: Fungicidal activity against Botryotinia fuckeliana assessed as inhibition spore germination; assay type: functional, organism-based
Summary of the method: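 Conidial germination on microscope slides: B. cinerea conidia about 2×10⁵ spores/mL in 0.05% Tween 80; acetone stock (5000 μg/mL) diluted in suspension to final 200, 50, 12.5, 3.12, 0.78 μg/mL. 30 μL on concave slide, humid chamber 23 °C, 100% RH, 8 h; germinated conidia counted in five fields. Three replicates; procymidone positive control.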

[5] = test system: Botrytis cinerea; assay: Fungicidal activity against Botryotinia fuckeliana grown on compound pre-treated cucumber leaves assessed as control efficiency against gray mold disease on leaves at 500 ug/mL; assay type: functional; summary of the method: as §1
[6] = test system: Botrytis cinerea; assay: Potency index, ratio of EC80 for procymidone to EC80 for test compound against Botryotinia fuckeliana assessed as inhibition of mycelial growth; assay type: functional

Compound | EC50 [1] | EC80 [1] | Efficacy [2] | Efficacy [3] | EC50 [4] | EC80 [4] | Efficacy [5] | Ratio [6]
O=S(=O)(Nc1ccccc1)C1CCCCC1O (configuration not stated) | 22.9 µg/mL (≈ 89.7 µM) | 443 µg/mL (≈ 1740 µM) | – | – | – | – | – | –
Cc1ccc(NS(=O)(=O)C2CCCCC2O)cc1 (configuration not stated) | 18 µg/mL (≈ 66.9 µM) | 65.4 µg/mL (≈ 243 µM) | – | – | – | – | – | –
Cc1ccc(NS(=O)(=O)C2CCCCC2O)c(C)c1 (configuration not stated) | 21.5 µg/mL (≈ 75.8 µM) | 332 µg/mL (≈ 1170 µM) | – | – | – | – | – | –
CCc1cccc(C)c1NS(=O)(=O)C1CCCCC1O (configuration not stated) | 105 µg/mL (≈ 352 µM) | > 10000 µg/mL | – | – | – | – | – | –
COc1ccc(OC)c(NS(=O)(=O)C2CCCCC2O)c1 (configuration not stated) | 22.3 µg/mL (≈ 70.7 µM) | 181 µg/mL (≈ 575 µM) | – | – | – | – | – | –
Cc1cc(F)ccc1NS(=O)(=O)C1CCCCC1O (configuration not stated) | 34.1 µg/mL (≈ 119 µM) | 310 µg/mL (≈ 1080 µM) | – | – | – | – | – | –
O=S(=O)(Nc1ccccc1F)C1CCCCC1O (configuration not stated) | 24 µg/mL (≈ 87.8 µM) | 84.2 µg/mL (≈ 308 µM) | – | – | – | – | – | –
O=S(=O)(Nc1ccccc1Cl)C1CCCCC1O (configuration not stated) | 75.6 µg/mL (≈ 261 µM) | > 10000 µg/mL | – | – | – | – | – | –
O=S(=O)(Nc1ccccc1Br)C1CCCCC1O (configuration not stated) | 11 µg/mL (≈ 32.9 µM) | 250 µg/mL (≈ 749 µM) | – | – | – | – | – | –
O=S(=O)(Nc1ccc(Cl)cc1)C1CCCCC1O (configuration not stated) | 7.38 µg/mL (≈ 25.5 µM) | 86.5 µg/mL (≈ 298 µM) | – | – | – | – | – | –
O=S(=O)(Nc1ccc(Br)cc1)C1CCCCC1O (configuration not stated) | 7.07 µg/mL (≈ 21.2 µM) | 21.4 µg/mL (≈ 64 µM) | – | – | – | – | – | –
O=S(=O)(Nc1ccc(C(F)(F)F)cc1)C1CCCCC1O (configuration not stated) | 8.79 µg/mL (≈ 27.2 µM) | 65.9 µg/mL (≈ 204 µM) | – | – | – | – | – | –
O=S(=O)(Nc1ccc(Cl)cc1Cl)C1CCCCC1O (configuration not stated) | 53.2 µg/mL (≈ 164 µM) | 518 µg/mL (≈ 1600 µM) | – | – | – | – | – | –
O=S(=O)(Nc1ccc(Cl)c(Cl)c1)C1CCCCC1O (configuration not stated) | 7.8 µg/mL (≈ 24.1 µM) | 25.5 µg/mL (≈ 78.6 µM) | – | – | – | – | – | –
O=S(=O)(Nc1cc(C(F)(F)F)ccc1C(F)(F)F)C1CCCCC1O (configuration not stated) | 2.53 µg/mL (≈ 6.47 µM) | 16 µg/mL (≈ 40.9 µM) | – | – | – | – | – | –
O=S(=O)(Nc1cc(C(F)(F)F)cc(C(F)(F)F)c1)C1CCCCC1O (configuration not stated) | 4.44 µg/mL (≈ 11.3 µM) | 14.6 µg/mL (≈ 37.4 µM) | – | – | – | – | – | –
O=S(=O)(Nc1ccc(Cl)cc1C(F)(F)F)C1CCCC1O (configuration not stated) | 36.4 µg/mL (≈ 106 µM) | 64.4 µg/mL (≈ 187 µM) | 68.9% | 62.44% | 5.29 µg/mL (≈ 15.4 µM) | 43 µg/mL (≈ 125 µM) | 81.12% | –
O=S(=O)(Nc1ccc(Cl)cc1C(F)(F)F)C1CCCCC1O (configuration not stated) | 3.37 µg/mL (≈ 9.42 µM) | 14.3 µg/mL (≈ 39.9 µM) | 72.42% | 53.05% | 40.1 µg/mL (≈ 112 µM) | 260 µg/mL (≈ 727 µM) | 93.54% | –
O=S(=O)(Nc1ccc(Cl)cc1C(F)(F)F)C1CCCCCC1O (configuration not stated) | 0.85 µg/mL (≈ 2.29 µM) | 5.27 µg/mL (≈ 14.2 µM) | 92.67% | 74.77% | 77 µg/mL (≈ 207 µM) | > 1000 µg/mL | 95.01% | –
O=S(=O)(Nc1ccc(Cl)cc1C(F)(F)F)C1CCCCCCC1O (configuration not stated) | 1.09 µg/mL (≈ 2.83 µM) | 2.5 µg/mL (≈ 6.48 µM) | 93.55% | 91.49% | 23.6 µg/mL (≈ 61.2 µM) | 693 µg/mL (≈ 1800 µM) | 94.42% | 1.18
O=S(=O)(Nc1ccc(Cl)cc1C(F)(F)F)C1CCCCCCCCCCC1O (configuration not stated) | 5.72 µg/mL (≈ 12.9 µM) | 49.4 µg/mL (≈ 112 µM) | 15.49% | 8.45% | 420 µg/mL (≈ 950 µM) | > 1000 µg/mL | 26.06% | –
O=C1CCCC1S(=O)(=O)Nc1ccc(Cl)cc1C(F)(F)F (configuration not stated) | 2.5 µg/mL (≈ 7.32 µM) | 15.1 µg/mL (≈ 44.1 µM) | 72.42% | 60.68% | 4.21 µg/mL (≈ 12.3 µM) | 227 µg/mL (≈ 663 µM) | 74.77% | –
O=C1CCCCCC1S(=O)(=O)Nc1ccc(Cl)cc1C(F)(F)F (configuration not stated) | 0.8 µg/mL (≈ 2.16 µM) | 3.7 µg/mL (≈ 10 µM) | 21.95% | 11.97% | 18.1 µg/mL (≈ 48.9 µM) | 388 µg/mL (≈ 1050 µM) | 49.53% | –
O=C1CCCCCCC1S(=O)(=O)Nc1ccc(Cl)cc1C(F)(F)F (configuration not stated) | 1.22 µg/mL (≈ 3.18 µM) | 2.88 µg/mL (≈ 7.5 µM) | 67.14% | 64.79% | 19 µg/mL (≈ 49.4 µM) | 549 µg/mL (≈ 1430 µM) | 67.72% | 1.03
O=C1CCCCCCCCCCC1S(=O)(=O)Nc1ccc(Cl)cc1C(F)(F)F (configuration not stated) | 1.94 µg/mL (≈ 4.41 µM) | 39.8 µg/mL (≈ 90.5 µM) | 95.6% | 82.98% | 3.24 µg/mL (≈ 7.36 µM) | 115 µg/mL (≈ 260 µM) | 97.07% | –
O=C1CCCCC1S(=O)(=O)Nc1ccc(Cl)cc1C(F)(F)F (configuration not stated) | 2.16 µg/mL (≈ 6.07 µM) | 5.2 µg/mL (≈ 14.6 µM) | 20.78% | 16.08% | 4.21 µg/mL (≈ 11.8 µM) | 124 µg/mL (≈ 349 µM) | 28.99% | –
CC12CC1(C)C(=O)N(c1cc(Cl)cc(Cl)c1)C2=O (configuration not stated) [PROCYMIDONE] | 0.99 µg/mL (≈ 3.48 µM) | 2.96 µg/mL (≈ 10.4 µM) | 73.59% | 61.27% | – | – | 91.78% | –
Cc1cc(C)nc(Nc2ccccc2)n1 [PYRIMETHANIL] | – | – | 82.98% | 76.53% | – | – | 100% | –
